Reference: ChEMBL document CHEMBL1151772, “Discovery of multitarget inhibitors by combining molecular docking with common pharmacophore matching” (J Med Chem, 2008)

Assays:
[1] = biological target: T1, Leukotriene A-4 hydrolase (Homo sapiens, UniProt P09960); assay: Inhibition of epoxide hydrolase activity of human leukotriene A4 hydrolase assessed as LTB4 level by ELISA
T1 sequence (P09960 whole entry): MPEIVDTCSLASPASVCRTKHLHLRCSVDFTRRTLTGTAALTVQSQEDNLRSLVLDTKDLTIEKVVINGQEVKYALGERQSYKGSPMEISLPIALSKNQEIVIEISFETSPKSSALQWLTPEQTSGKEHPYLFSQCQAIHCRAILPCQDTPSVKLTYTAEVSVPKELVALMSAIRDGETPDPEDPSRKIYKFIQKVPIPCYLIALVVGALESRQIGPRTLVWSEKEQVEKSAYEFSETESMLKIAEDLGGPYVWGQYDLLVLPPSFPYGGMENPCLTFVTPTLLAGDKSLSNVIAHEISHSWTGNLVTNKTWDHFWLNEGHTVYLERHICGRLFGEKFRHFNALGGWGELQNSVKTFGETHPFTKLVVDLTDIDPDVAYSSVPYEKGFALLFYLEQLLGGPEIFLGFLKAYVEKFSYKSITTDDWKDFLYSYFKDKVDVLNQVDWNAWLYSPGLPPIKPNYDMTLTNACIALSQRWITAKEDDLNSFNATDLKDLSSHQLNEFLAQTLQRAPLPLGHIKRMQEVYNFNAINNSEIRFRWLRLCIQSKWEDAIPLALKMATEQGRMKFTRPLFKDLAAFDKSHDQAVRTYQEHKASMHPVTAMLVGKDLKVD
Method in brief: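 LTA4 prepared by hydrolysing LTA4 methyl ester in cold acetone/NaOH under nitrogen. Enzyme (300 ng) preincubated with compound 15 min at 37 °C in 10 mM sodium phosphate pH 7.4, 4 mg/mL BSA, 5% DMSO. Reaction started with LTA4 (150 nM final), 10 min at 37 °C, stopped by dilution into buffer; LTB4 measured by ELISA. Three separate experiments.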

[2] = biological target: T1, Leukotriene A-4 hydrolase; assay: Inhibition of aminopeptidase activity of human leukotriene A4 hydrolase assessed as para-nitroanilide release by spectrophotometry
Method in brief: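 Enzyme (1-20 µg) in 50 mM Tris-HCl pH 8.0 with 100 mM NaCl at 37 °C; inhibitor preincubated 2 min; 5% v/v DMSO final. Started with 0.125 mM Ala-p-nitroanilide; p-NA formation followed at 405 nm for 15 min, quantified against p-NA standard curve. IC50 from initial rates across inhibitor concentrations via V0/V = 1 + [I]/IC50; three separate experiments.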

[3] = biological target: T2, Phospholipase A2, membrane associated (Homo sapiens, UniProt P14555); assay: Inhibition of human nonpancreatic secretory phospholipase A2
T2 sequence (P14555 whole entry): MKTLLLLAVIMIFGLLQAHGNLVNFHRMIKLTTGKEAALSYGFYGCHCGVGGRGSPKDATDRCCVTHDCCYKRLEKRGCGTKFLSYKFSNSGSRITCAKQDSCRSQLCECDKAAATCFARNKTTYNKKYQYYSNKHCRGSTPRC
Method in brief: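 Inhibitor preincubated with substrate 10 min at 25 °C. Enzyme added to start; ex 377/em 470 nm read kinetically for 20 min. IC50 from initial rates via V0/V = 1 + [I]/IC50; three separate experiments.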

Row | SMILES | IC50 [1] [µM] | IC50 [2] [µM] | IC50 [3] [µM]
1 | O=C(C[n+]1ccc(Cc2ccc([N+](=O)[O-])cc2)cc1)c1ccccc1 | 386 | 23.4 | 43.7
2 | NCCc1c[nH]c2c(OCc3ccccc3)cccc12 | 217 | 12.5 | 52.5
3 | NC(Cc1c[nH]c2ccc(OCc3ccccc3)cc12)C(=O)O (stereo not given) | 231 | 17.3 | 42.1
4 | NCCOc1ccc(Oc2ccccc2)cc1 |  |  | 7.3
